{"source": "ChEMBL document CHEMBL5724801", "about": "“EUbOPEN Chemogenomics Library - Multiplex” (2024)", "test_system": "HEK-293T", "experiment": "Multiplex assay against HEK293T", "type": "toxicity, cell-based", "details": "human", "outline": "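Cells were classed with CellPathfinder machine-learning gating, first as Hoechst high-intensity objects or normal cells, then (normal cells) as healthy, pyknosed or fragmented nuclei, and finally (pyknosed cells) as mitotic or apoptotic. Staining of live cells at seeding used Hoechst33342, BioTracker Green Microtubule Cytoskeleton Dye, MitoTracker Red and Annexin V Alexa Fluor 680, with imaging on a CQ1 microscope at 37°C and 5% CO2 after compound addition. Tubulin, mitochondrial-mass and membrane-permeability phenotypes are per cents of healthy-nucleus cells.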", "key": {"[1]": {"details": "12 h, 1 µM, compound concentration 1 uM"}, "[2]": {"details": "12 h, 10 µM, compound concentration 10 uM"}, "[3]": {"details": "24 h, 1 µM, compound concentration 1 uM"}, "[4]": {"details": "24 h, 10 µM, compound concentration 10 uM"}, "[5]": {"details": "48 h, 1 µM, compound concentration 1 uM"}, "[6]": {"details": "48 h, 10 µM, compound concentration 10 uM"}}, "note": "Values joined by “and” are separate entries in the source; they are usually repeats but may differ in a detail not shown here. Equal values may be shown once.", "data": [{"smiles": "COCCNc1cc(NC(=O)N2CCCc3cc(CN4CCN(C)CC4=O)c(C=O)nc32)ncc1C#N", "note": "[FGF401]", "values": [{"measurement": "Population Apoptotic (%)", "setting": "[1]", "result": "5.7% and 11.57%"}, {"measurement": "Population Fragmented Nuclei (%)", "setting": "[1]", "result": "1.49% and 2.8%"}, {"measurement": "Population Hoechst High Intensity Objects (%)", "setting": "[1]", "result": 0, "unit": "%"}, {"measurement": "Population Membrane Permeable-Phenotype (%)", "setting": "[1]", "result": "1.74% and 5.56%"}, {"measurement": "Population Mitotic Cells (%)", "setting": "[1]", "result": "94.3% and 88.43%"}, {"measurement": "Population Normal (%)", "setting": "[1]", "result": 100, "unit": "%"}, {"measurement": "Population Pyknosed Nuclei (%)", "setting": "[1]", "result": "47.16% and 84.62%"}, {"measurement": "Population Tubulin-Different-Phenotype (%)", "setting": "[1]", "result": "6.4% and 11.11%"}, {"measurement": "Total Cell Count", "setting": "[1]", "result": "335 and 143"}, {"measurement": "Population Fragmented Nuclei (%)", "setting": "[2]", "result": "2.52% and 7.02%"}, {"measurement": "Population Hoechst High Intensity Objects (%)", "setting": "[2]", "result": 0, "unit": "%"}, {"measurement": "Population Membrane Permeable-Phenotype (%)", "setting": "[2]", "result": "0.56% and 0%"}, {"measurement": "Population Mitochondria Different-Phenotype (%)", "setting": "[2]", "result": "28.09% and 26.67%"}, {"measurement": "Population Mitotic Cells (%)", "setting": "[2]", "result": "94.7% and 80.22%"}, {"measurement": "Population Normal (%)", "setting": "[2]", "result": 100, "unit": "%"}, {"measurement": "Population Pyknosed Nuclei (%)", "setting": "[2]", "result": "41.51% and 79.82%"}, {"measurement": "Total Cell Count", "setting": "[2]", "result": "318 and 114"}, {"measurement": "Population Apoptotic (%)", "setting": "[3]", "result": "13.08% and 17.17%"}, {"measurement": "Population Fragmented Nuclei (%)", "setting": "[3]", "result": "0.93% and 3.47%"}, {"measurement": "Population Healthy Nuclei (%)", "setting": "[3]", "result": "74.95% and 27.78%"}, {"measurement": "Population Hoechst High Intensity Objects (%)", "setting": "[3]", "result": 0, "unit": "%"}, {"measurement": "Population Membrane Permeable-Phenotype (%)", "setting": "[3]", "result": "1.49% and 2.5%"}, {"measurement": "Population Mitochondria Different-Phenotype (%)", "setting": "[3]", "result": "17.33% and 12.5%"}, {"measurement": "Population Mitotic Cells (%)", "setting": "[3]", "result": "86.92% and 82.83%"}, {"measurement": "Population Normal (%)", "setting": "[3]", "result": 100, "unit": "%"}, {"measurement": "Population Pyknosed Nuclei (%)", "setting": "[3]", "result": "24.12% and 68.75%"}, {"measurement": "Population Tubulin-Different-Phenotype (%)", "setting": "[3]", "result": "19.8% and 10%"}, {"measurement": "Population Apoptotic (%)", "setting": "[4]", "result": "12.61% and 19.59%"}, {"measurement": "Population Fragmented Nuclei (%)", "setting": "[4]", "result": "1.6% and 5.3%"}, {"measurement": "Population Hoechst High Intensity Objects (%)", "setting": "[4]", "result": 0, "unit": "%"}, {"measurement": "Population Membrane Permeable-Phenotype (%)", "setting": "[4]", "result": "1.05% and 3.57%"}, {"measurement": "Population Mitochondria Different-Phenotype (%)", "setting": "[4]", "result": "16.84% and 25%"}, {"measurement": "Population Mitotic Cells (%)", "setting": "[4]", "result": "87.39% and 80.41%"}, {"measurement": "Population Normal (%)", "setting": "[4]", "result": 100, "unit": "%"}, {"measurement": "Population Tubulin-Different-Phenotype (%)", "setting": "[4]", "result": "19.21% and 17.86%"}, {"measurement": "Population Apoptotic (%)", "setting": "[5]", "result": "7.89% and 20.99%"}, {"measurement": "Population Fragmented Nuclei (%)", "setting": "[5]", "result": "2.1% and 1.11%"}, {"measurement": "Population Healthy Nuclei (%)", "setting": "[5]", "result": "85.6% and 53.89%"}, {"measurement": "Population Hoechst High Intensity Objects (%)", "setting": "[5]", "result": 0, "unit": "%"}, {"measurement": "Population Membrane Permeable-Phenotype (%)", "setting": "[5]", "result": "6.24% and 0%"}, {"measurement": "Population Mitochondria Different-Phenotype (%)", "setting": "[5]", "result": "18.81% and 29.9%"}, {"measurement": "Population Mitotic Cells (%)", "setting": "[5]", "result": "92.11% and 79.01%"}, {"measurement": "Population Normal (%)", "setting": "[5]", "result": 100, "unit": "%"}, {"measurement": "Population Fragmented Nuclei (%)", "setting": "[6]", "result": "3.22% and 0%"}, {"measurement": "Population Healthy Nuclei (%)", "setting": "[6]", "result": "84.41% and 59.29%"}, {"measurement": "Population Hoechst High Intensity Objects (%)", "setting": "[6]", "result": "0% and 0.71%"}, {"measurement": "Population Membrane Permeable-Phenotype (%)", "setting": "[6]", "result": "4.23% and 1.2%"}, {"measurement": "Population Mitochondria Different-Phenotype (%)", "setting": "[6]", "result": "18.89% and 40.96%"}, {"measurement": "Population Mitotic Cells (%)", "setting": "[6]", "result": "94.37% and 80.7%"}, {"measurement": "Population Normal (%)", "setting": "[6]", "result": "100% and 99.29%"}]}, {"smiles": "CC(C)(O)c1cnc(N2C[C@@]3(CCC[C@](C)(Cn4cnc5ccc(C#N)cc54)C3)OC2=O)cn1", "note": "[GSK2798745]", "values": [{"measurement": "Population Apoptotic (%)", "setting": "[1]", "result": "8.76% and 9.45%"}, {"measurement": "Population Fragmented Nuclei (%)", "setting": "[1]", "result": "1.42% and 8.48%"}, {"measurement": "Population Hoechst High Intensity Objects (%)", "setting": "[1]", "result": 0, "unit": "%"}, {"measurement": "Population Membrane Permeable-Phenotype (%)", "setting": "[1]", "result": "0% and 4.17%"}, {"measurement": "Population Mitochondria Different-Phenotype (%)", "setting": "[1]", "result": "40% and 37.5%"}, {"measurement": "Population Mitotic Cells (%)", "setting": "[1]", "result": "91.24% and 90.55%"}, {"measurement": "Population Normal (%)", "setting": "[1]", "result": 100, "unit": "%"}, {"measurement": "Population Pyknosed Nuclei (%)", "setting": "[1]", "result": "38.92% and 76.97%"}, {"measurement": "Total Cell Count", "setting": "[1]", "result": "352 and 165"}, {"measurement": "Population Apoptotic (%)", "setting": "[2]", "result": "8.93% and 6.72%"}, {"measurement": "Population Fragmented Nuclei (%)", "setting": "[2]", "result": "1.58% and 0.69%"}, {"measurement": "Population Healthy Nuclei (%)", "setting": "[2]", "result": "45.43% and 17.24%"}, {"measurement": "Population Hoechst High Intensity Objects (%)", "setting": "[2]", "result": "0.63% and 0%"}, {"measurement": "Population Membrane Permeable-Phenotype (%)", "setting": "[2]", "result": 0, "unit": "%"}, {"measurement": "Population Mitochondria Different-Phenotype (%)", "setting": "[2]", "result": "36.11% and 20%"}, {"measurement": "Population Mitotic Cells (%)", "setting": "[2]", "result": "91.07% and 93.28%"}, {"measurement": "Population Normal (%)", "setting": "[2]", "result": "99.37% and 100%"}, {"measurement": "Population Pyknosed Nuclei (%)", "setting": "[2]", "result": "53% and 82.07%"}, {"measurement": "Population Tubulin-Different-Phenotype (%)", "setting": "[2]", "result": "24.31% and 48%"}, {"measurement": "Total Cell Count", "setting": "[2]", "result": "319 and 145"}, {"measurement": "Population Apoptotic (%)", "setting": "[3]", "result": "18.02% and 17.31%"}, {"measurement": "Population Fragmented Nuclei (%)", "setting": "[3]", "result": "0.94% and 3.7%"}, {"measurement": "Population Healthy Nuclei (%)", "setting": "[3]", "result": "78.24% and 32.1%"}, {"measurement": "Population Hoechst High Intensity Objects (%)", "setting": "[3]", "result": 0, "unit": "%"}, {"measurement": "Population Membrane Permeable-Phenotype (%)", "setting": "[3]", "result": "2.88% and 0%"}, {"measurement": "Population Mitochondria Different-Phenotype (%)", "setting": "[3]", "result": "16.31% and 11.54%"}, {"measurement": "Population Mitotic Cells (%)", "setting": "[3]", "result": "81.98% and 82.69%"}, {"measurement": "Population Normal (%)", "setting": "[3]", "result": 100, "unit": "%"}, {"measurement": "Population Tubulin-Different-Phenotype (%)", "setting": "[3]", "result": "16.79% and 7.69%"}, {"measurement": "Population Apoptotic (%)", "setting": "[4]", "result": "17.91% and 14.14%"}, {"measurement": "Population Fragmented Nuclei (%)", "setting": "[4]", "result": "2.04% and 1.31%"}, {"measurement": "Population Healthy Nuclei (%)", "setting": "[4]", "result": "63.87% and 33.99%"}, {"measurement": "Population Hoechst High Intensity Objects (%)", "setting": "[4]", "result": 0, "unit": "%"}, {"measurement": "Population Membrane Permeable-Phenotype (%)", "setting": "[4]", "result": "0.8% and 0%"}, {"measurement": "Population Mitochondria Different-Phenotype (%)", "setting": "[4]", "result": "27.09% and 9.62%"}, {"measurement": "Population Mitotic Cells (%)", "setting": "[4]", "result": "82.09% and 85.86%"}, {"measurement": "Population Normal (%)", "setting": "[4]", "result": 100, "unit": "%"}, {"measurement": "Population Pyknosed Nuclei (%)", "setting": "[4]", "result": "34.1% and 64.71%"}, {"measurement": "Population Tubulin-Different-Phenotype (%)", "setting": "[4]", "result": "37.85% and 13.46%"}, {"measurement": "Total Cell Count", "setting": "[4]", "result": "393 and 153"}, {"measurement": "Population Fragmented Nuclei (%)", "setting": "[5]", "result": "2.32% and 3.45%"}, {"measurement": "Population Healthy Nuclei (%)", "setting": "[5]", "result": "86.2% and 69.4%"}, {"measurement": "Population Hoechst High Intensity Objects (%)", "setting": "[5]", "result": "0% and 1.28%"}, {"measurement": "Population Membrane Permeable-Phenotype (%)", "setting": "[5]", "result": "5.88% and 4.97%"}, {"measurement": "Population Mitochondria Different-Phenotype (%)", "setting": "[5]", "result": "16.75% and 31.68%"}, {"measurement": "Population Mitotic Cells (%)", "setting": "[5]", "result": "97.55% and 73.02%"}, {"measurement": "Population Normal (%)", "setting": "[5]", "result": "100% and 98.72%"}, {"measurement": "Population Pyknosed Nuclei (%)", "setting": "[5]", "result": "11.48% and 27.16%"}, {"measurement": "Population Apoptotic (%)", "setting": "[6]", "result": "12.84% and 15.85%"}, {"measurement": "Population Fragmented Nuclei (%)", "setting": "[6]", "result": "2.45% and 0.91%"}, {"measurement": "Population Healthy Nuclei (%)", "setting": "[6]", "result": "82.72% and 61.64%"}, {"measurement": "Population Hoechst High Intensity Objects (%)", "setting": "[6]", "result": "0.14% and 0%"}, {"measurement": "Population Membrane Permeable-Phenotype (%)", "setting": "[6]", "result": "8.39% and 0.74%"}, {"measurement": "Population Mitochondria Different-Phenotype (%)", "setting": "[6]", "result": "44.41% and 40%"}, {"measurement": "Population Mitotic Cells (%)", "setting": "[6]", "result": "87.16% and 84.15%"}, {"measurement": "Population Normal (%)", "setting": "[6]", "result": "99.86% and 100%"}, {"measurement": "Population Pyknosed Nuclei (%)", "setting": "[6]", "result": "14.83% and 37.44%"}]}]}
